According to the RNAGym collection of RNA variant scans (doi:10.1126/science.aae0568):
Fewer inactive variants are shown than the library holds.

B1: tRNA (parent)
chain: GUUCCGUUGGCGUAAUGGUAACGCGUCUCCCUCCUAAGGAGAAGACUGCGGGUUCGAGUCCCGUACGGAACG

Variants of: B1
Assay: yeast fitness relative to wild type (ratio to wild type); higher = fitter; tRNA-Arg(CCU), competitive growth, 37 C, YPD
Outline: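 Gene amplicons from the start population and from each of six end populations were read by 100-nucleotide paired-end sequencing. Those end populations came from pooled Saccharomyces cerevisiae strains carrying tRNA-Arg(CCU) gene variants at the native locus, competed in YPD at 37°C for 24 hours. Fitness relative to wild type was worked out from changes in genotype frequencies. Genotypes needed ≥ 100 starting reads, and estimates < 0.5 were set to 0.5.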

Variant | yeast fitness
GUUUCGUUGGCGUAAUGGUAACGAGUCUCCCUCCUAAGGAGAACACUGCCGGUGCGAGUCGCGUACGGAACG | ≤ 0.5
GUUUCGUUGGUGUAAUGGUAACGCGUCUCCCUCGUAAGGCGAAGACUGCGCGUUCGAGUCCCGUACGGAACG | 0.534
GUUUCGUUGGUGUAAUGGUAACGCGUCUCCCUUCUAAGGAGAAGACUGCGGGUUCGAGUCCCGUACGGAACG | 0.575
GUUUGGUUGGCGUAAUGGUAACGCGUCCCCCUCCUAAGGAGAAGACUGCGGGUUCGAGUCACGUACGGAACG | ≤ 0.5
GUUUCGUUGGAGUAAUGGUAACGCGUCUCCCUCCUACGGAGAAGACUGCGGGUUCGAGUCCCGUACGGAACG | 0.569
GUUUCGUUGGAAUAAUGGUAACGCGUCUCCCUCCUAAGGAGAAGACUACGGGUUCGCGUCCCGUACGGAACG | ≤ 0.5
GUUUGGUUGGCGUAAUGGUAACGCGUCUCCCUCCUAAGGAAAAGACUGCGGGUUCGAGUCCCGUACGGAGCG | ≤ 0.5
GUUUCGUUGGCGUAAUGGUAACGAGUCUCCCUCCUAAGGAGAAGACGGCGGGUUCGAGCCCCGUACGGAACG | ≤ 0.5
GUUUCGUUGGUGCAAUGGUAACGCGUCUCCCUGCUAAGGCGAAGACUGCGGGUUCGAGUCCCGUACGGAACG | ≤ 0.5
GUUUCGUUGGGGUAAUGGUAACGCGUCUCCCUCCUAAGGAGAAGACUGCGGGUUCCAGUCCCGUACGGAACG | ≤ 0.5
GUUUCGUUGGCGUAAUGGUAACGAGUCUCCCUCCUAAGGAGAAGACUGCGGGUUCGAGUCCCGUACGGAACG | 0.574
GUUUCGUUGGAGUAAUGGUAACGCGUCUCCCUCCUAAGGAGAAGACUGCGGGUUCGAGUCCCGUACUGAACG | ≤ 0.5
GUUUCGUUGGUGUAAUGGUAAGGCGUCUCCCUCCUAAGGAGAAGACUGCGGGUUCGAGUCCCGUACGGAACG | 0.629
GUUUCGUUGGAGUCAUGGUAACGCGUCACCUUCCUAUGAAGGAGACUGCGGGUUCGAGUCCCGUACGGAACG | 0.645
GUUUCGUUGGCGUAAUGGUAAGGCGUCUCCCUCCUAAGGAGGAGACUGCGGGUUCGAGUCCCGUACGGAACG | 0.695
GUUUCGUUGGUGUAAUGGUAACGCGUCUCCCUCCAAAGGAGAAGACUGCGGGUUCGAGUCCCGUACGGAACG | 0.523
GUUUGGUUGGCGUAAUGCUAACGCGUCUCCCUCUUAAGGAGAAGACUGCGGGUUCGAGUCCCGUACGGCACG | ≤ 0.5
GUUUCGUUGGUGUAAUGGUAACGCGUCUCCGUCCUAAGGAGAAGAAUGCGGGUUCGAGUCCCCUUCGGAACG | ≤ 0.5
GUUUCGUUGGGGUAAUGCUAACGCGUCUCCCUCCUAAGGAGAAGACAGCGGGUUCGAGUCCCAUACGGAACG | ≤ 0.5

Variant | yeast fitness
GUUUCGUUGGGGUAAUGGUAACGAGUCUCCCUCCUUAGGAGACGACUGCGGGUUCGAGUCCCGUACGGAACG | 0.55
GUUUCGUUGGAGUAAUGGUAACGCGUCACCUUCCUAAGGAGAAGACUGCGCGUUCAAGUCCCGUACGGAACG | ≤ 0.5
GUUUGGUUGGCGUAAUGGUAACGCGUCUCCCUCCUAAGGAAAAGACUGCGGGUUCGAGUCCCGUACGGAACG | 0.505
GUUUCGUUGGCGUAAUGGUAAGGCGUCACCCUCCUUAGGAGAAGACUGCGAGUUCGAGUCCCGUACGGAACG | ≤ 0.5
GUUUCGUUGGUGUAAUGGUAACGCCUCUCCCUCCUAAGGAAAAGACUGCGGGUUCGAGUCCCGUACGGAACG | 0.706
GUUUCGUUGGGGUAAUGGUAACGCGUCUCCCUCCUAAGGAGAAGUCUGCGGGUUCGAGUCCCGUACGGAACG | 0.545
GUUUCGUUGGCGUAAUGGUAAGGCGUCUCCCUACUCAGGAGAGGACUGCGGGUUGGAGUCCCGUACGGAACG | 0.742
GUUUCGUUGGCGUAAUGGUAAUGCGUCUCCCUUCUAAGGAGCAGACUGCGGGUUCGGGUCCCGUACGGAACG | ≤ 0.5
GUUUCGUUGGAGUAAUGGUAACGCGUCUCCCUCCUAAGGAGGAGACUCCGGGUUCGAGUCCCGUUCGGAACG | 0.555
GUUUGGUUGGCGUAAUGGUAACGCGUCCCCCUCCUAAGGAGAAGACUGCGGGUUCGAGUCCCGUACGGACCG | 0.637
GUUUCGUUGGCGUAAUGGUAACGAGUCUCCCUCCUAAGGAGAGGACUGCGGGUUCGAGUCCCCUACGGAACG | ≤ 0.5
GUUUCGUUGGCGUAAUGGUAACGGGUCUCGUUCCAUAGGAGAAAACUGCGGGUUCGAGUCCCCUACGGAACG | 0.654
GUUUCGUUGGCGUAAUGGUAAGGCGUCACCCUCCUUAGGAGAAGACUGCGGGUUCGAGUCCCGUAUGGAACG | ≤ 0.5
GUUUCGUUGGGGUAAUGAUAACGCGCCUCCCUCCUAAGGAGAAGACUGCGGCUUCGAGUCCCGUACGGAACG | ≤ 0.5
GUUUCGUUGGAGUAAUGGUAACGCGUCUCCCUCCUAAGGAGAAGACUGCGGGUUCGAGUCCCGUCCGGAACG | 0.538
GUUUGGGUGGCGUAAUGGUAACGCGUCUCCCUACUAAGGAGAAGACUGCGGGUUCGAGUCCCGUACGGAUCG | ≤ 0.5
GUUUCGUUGGCGUAAUGGUAACGGGUCUCCCUCCUCAGGAGAAGACUGCGGGUUCGAGUCCCGUACGGACCG | ≤ 0.5
GUUUCGUUGGCGUAAUGGUAAGGCGUUUCCCUCCUAAGGAGAAGACUGCAGGUUCGAGUCCCAUACGGAACG | ≤ 0.5
GUUUCGUUGGAGUAAUGGUAACGCGUCUCCCUCCUAAGAAGAAGACUGCGAGUUCGAGUCCCGUACCGAACG | ≤ 0.5
